Active and inactive are the calls of the source. The rule behind the calls is not given here.
What was measured:
[1] = molecular target: Dual specificity tyrosine-phosphorylation-regulated kinase 4 (Homo sapiens) (UniProt Q9NR20); test: Inhibition of DYRK4 (unknown origin) at 123 nM in the presence of ATP by Kinome scan method relative to control; conditions: time > 6.0 hrs
[2] = molecular target: Aurora kinase B (Homo sapiens) (UniProt Q96GD4); test: Inhibition of AURKB (unknown origin) at 100 nM in the presence of ATP by Kinome scan method relative to control
Aurora kinase B (Homo sapiens), sequence (Q96GD4 whole entry): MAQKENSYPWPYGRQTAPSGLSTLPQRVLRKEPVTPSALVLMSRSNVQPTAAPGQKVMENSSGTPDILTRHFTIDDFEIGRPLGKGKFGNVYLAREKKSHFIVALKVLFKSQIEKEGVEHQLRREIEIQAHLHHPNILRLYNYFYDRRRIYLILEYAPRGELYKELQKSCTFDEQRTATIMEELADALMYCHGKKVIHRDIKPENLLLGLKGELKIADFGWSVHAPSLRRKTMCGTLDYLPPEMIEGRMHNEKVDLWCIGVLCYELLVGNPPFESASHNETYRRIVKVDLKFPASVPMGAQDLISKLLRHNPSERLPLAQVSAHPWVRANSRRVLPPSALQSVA

[3] = molecular target: Serine/threonine-protein kinase B-raf (Homo sapiens) (UniProt P15056); test: Inhibition of BRAF (unknown origin) at 1000 nM in the presence of ATP by Kinome scan method relative to control
Homo sapiens = species: Homo sapiens; test: Inhibition of CDK2/cyclin A (unknown origin) at 1000 nM in the presence of ATP by Kinome scan method relative to control
[4] = molecular target: T1, Cyclin-dependent kinase 5/CDK5 activator 1 (Homo sapiens) (UniProt Q00535+Q15078); test: Inhibition of CDK5/p25 (unknown origin) at 1000 nM in the presence of ATP by Kinome scan method relative to control; type: protein-complex assay
T1 sequence (Q00535 whole entry): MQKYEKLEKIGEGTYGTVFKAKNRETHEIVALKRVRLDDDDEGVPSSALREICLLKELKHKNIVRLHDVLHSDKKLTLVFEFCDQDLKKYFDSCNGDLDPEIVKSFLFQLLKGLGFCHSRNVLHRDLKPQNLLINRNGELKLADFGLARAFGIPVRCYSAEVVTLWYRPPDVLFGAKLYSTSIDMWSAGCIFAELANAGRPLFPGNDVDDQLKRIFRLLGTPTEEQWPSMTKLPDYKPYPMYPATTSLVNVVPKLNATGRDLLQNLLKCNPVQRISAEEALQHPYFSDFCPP
T1 sequence (Q15078 99-307 partner limits assumed): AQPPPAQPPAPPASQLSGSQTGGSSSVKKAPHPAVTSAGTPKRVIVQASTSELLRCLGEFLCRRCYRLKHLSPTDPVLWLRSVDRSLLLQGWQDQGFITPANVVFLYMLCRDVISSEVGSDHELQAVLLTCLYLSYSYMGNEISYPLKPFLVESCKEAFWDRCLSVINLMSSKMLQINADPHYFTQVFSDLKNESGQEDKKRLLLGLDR

[5] = molecular target: T1, Cyclin-dependent kinase 5/CDK5 activator 1 (Homo sapiens); test: Inhibition of CDK5/p35 (unknown origin) at 100 nM in the presence of ATP by Kinome scan method relative to control; type: protein-complex assay
[6] = molecular target: Serine/threonine-protein kinase Chk2 (Homo sapiens) (UniProt O96017); test: Inhibition of CHEK2 (unknown origin) at 1000 nM in the presence of ATP by Kinome scan method relative to control
[7] = molecular target: Glycogen synthase kinase-3 beta (Homo sapiens) (UniProt P49841); test: Inhibition of GSK3B (unknown origin) at 1000 nM in the presence of ATP by Kinome scan method relative to control
Glycogen synthase kinase-3 beta (Homo sapiens), sequence (P49841 whole entry, looked up): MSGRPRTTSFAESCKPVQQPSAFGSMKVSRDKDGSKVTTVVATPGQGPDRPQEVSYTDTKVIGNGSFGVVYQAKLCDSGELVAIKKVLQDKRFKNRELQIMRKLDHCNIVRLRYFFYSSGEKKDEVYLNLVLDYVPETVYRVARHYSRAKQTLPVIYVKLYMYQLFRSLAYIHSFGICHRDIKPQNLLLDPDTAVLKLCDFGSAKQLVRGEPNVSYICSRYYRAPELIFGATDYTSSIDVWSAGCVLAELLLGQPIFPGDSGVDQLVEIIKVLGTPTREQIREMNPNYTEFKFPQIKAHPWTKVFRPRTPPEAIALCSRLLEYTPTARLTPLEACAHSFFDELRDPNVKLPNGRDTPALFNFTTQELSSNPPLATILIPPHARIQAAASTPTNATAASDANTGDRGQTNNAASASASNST

[8] = molecular target: Tyrosine-protein kinase JAK2 (Homo sapiens) (UniProt O60674); test: Inhibition of JAK2 (unknown origin) at 1000 nM in the presence of ATP by Kinome scan method relative to control
Tyrosine-protein kinase JAK2 (Homo sapiens), sequence (O60674 whole entry): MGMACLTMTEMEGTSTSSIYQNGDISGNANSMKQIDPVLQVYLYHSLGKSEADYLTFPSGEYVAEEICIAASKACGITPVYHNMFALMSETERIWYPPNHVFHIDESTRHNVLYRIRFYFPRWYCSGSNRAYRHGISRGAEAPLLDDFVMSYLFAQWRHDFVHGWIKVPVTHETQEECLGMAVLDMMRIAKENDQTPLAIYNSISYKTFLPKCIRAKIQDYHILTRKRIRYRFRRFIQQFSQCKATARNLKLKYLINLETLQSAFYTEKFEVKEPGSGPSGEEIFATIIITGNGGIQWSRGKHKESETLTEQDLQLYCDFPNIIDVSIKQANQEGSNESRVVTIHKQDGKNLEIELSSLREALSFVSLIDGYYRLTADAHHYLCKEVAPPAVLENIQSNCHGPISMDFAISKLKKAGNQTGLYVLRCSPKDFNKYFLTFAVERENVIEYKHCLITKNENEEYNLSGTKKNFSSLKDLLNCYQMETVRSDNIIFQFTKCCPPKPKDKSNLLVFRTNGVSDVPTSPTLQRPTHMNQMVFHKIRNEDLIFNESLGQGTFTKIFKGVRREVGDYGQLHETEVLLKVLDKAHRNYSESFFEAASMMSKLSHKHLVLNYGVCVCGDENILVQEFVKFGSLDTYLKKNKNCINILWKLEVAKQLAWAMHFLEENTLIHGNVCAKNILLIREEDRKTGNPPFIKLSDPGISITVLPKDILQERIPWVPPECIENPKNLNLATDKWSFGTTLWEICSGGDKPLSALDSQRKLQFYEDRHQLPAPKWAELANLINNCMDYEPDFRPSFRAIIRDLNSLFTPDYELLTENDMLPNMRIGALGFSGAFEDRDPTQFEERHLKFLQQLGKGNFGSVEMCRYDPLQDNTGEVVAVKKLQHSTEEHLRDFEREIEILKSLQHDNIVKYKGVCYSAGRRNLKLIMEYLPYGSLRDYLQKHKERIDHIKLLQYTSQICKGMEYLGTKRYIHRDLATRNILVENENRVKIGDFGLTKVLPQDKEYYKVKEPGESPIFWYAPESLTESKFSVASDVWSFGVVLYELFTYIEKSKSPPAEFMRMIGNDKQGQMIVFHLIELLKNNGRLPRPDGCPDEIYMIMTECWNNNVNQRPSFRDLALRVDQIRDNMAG

[9] = molecular target: Mitogen-activated protein kinase 11 (Homo sapiens) (UniProt Q15759); test: Inhibition of MAPK11 (unknown origin) at 1000 nM in the presence of ATP by Kinome scan method relative to control
[10] = molecular target: Mitogen-activated protein kinase 3 (Homo sapiens) (UniProt P27361); test: Inhibition of MAPK3 (unknown origin) at 100 nM in the presence of ATP by Kinome scan method relative to control
[11] = molecular target: cAMP-dependent protein kinase catalytic subunit alpha (Homo sapiens) (UniProt P17612); test: Inhibition of PRKACA (unknown origin) at 1000 nM in the presence of ATP by Kinome scan method relative to control
[12] = molecular target: Protein kinase C alpha type (Homo sapiens) (UniProt P17252); test: Inhibition of PRKCA (unknown origin) at 1000 nM in the presence of ATP by Kinome scan method relative to control
[13] = molecular target: Protein kinase C theta type (Homo sapiens) (UniProt Q04759); test: Inhibition of PRKCQ (unknown origin) at 100 nM in the presence of ATP by Kinome scan method relative to control
[14] = molecular target: Proto-oncogene tyrosine-protein kinase receptor Ret (Homo sapiens) (UniProt P07949); test: Inhibition of RET (unknown origin) at 100 nM in the presence of ATP by Kinome scan method relative to control
[15] = molecular target: Proto-oncogene tyrosine-protein kinase ROS (Homo sapiens) (UniProt P08922); test: Inhibition of ROS1 (unknown origin) at 1000 nM in the presence of ATP by Kinome scan method relative to control
[16] = molecular target: Proto-oncogene tyrosine-protein kinase Src (Homo sapiens) (UniProt P12931); test: Inhibition of SRC (unknown origin) at 100 nM in the presence of ATP by Kinome scan method relative to control
Proto-oncogene tyrosine-protein kinase Src (Homo sapiens), sequence (P12931 2-536 limits assumed): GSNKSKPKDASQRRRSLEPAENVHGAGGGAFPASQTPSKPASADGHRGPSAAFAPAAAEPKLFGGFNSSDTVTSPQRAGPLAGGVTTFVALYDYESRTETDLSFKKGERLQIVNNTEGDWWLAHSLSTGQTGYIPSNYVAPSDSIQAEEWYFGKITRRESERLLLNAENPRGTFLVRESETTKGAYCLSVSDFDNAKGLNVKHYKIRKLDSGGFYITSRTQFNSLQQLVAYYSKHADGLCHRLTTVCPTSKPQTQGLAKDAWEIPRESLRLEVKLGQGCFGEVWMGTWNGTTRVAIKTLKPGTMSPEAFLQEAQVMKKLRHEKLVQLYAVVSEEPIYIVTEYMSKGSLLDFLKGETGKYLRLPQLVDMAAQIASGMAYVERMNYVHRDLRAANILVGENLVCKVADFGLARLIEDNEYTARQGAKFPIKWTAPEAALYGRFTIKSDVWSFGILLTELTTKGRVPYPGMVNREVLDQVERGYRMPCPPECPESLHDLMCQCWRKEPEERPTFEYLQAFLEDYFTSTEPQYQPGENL

[17] = molecular target: Calcium/calmodulin-dependent protein kinase type 1 (Homo sapiens) (UniProt Q14012); test: Inhibition of CAMK1 (unknown origin) at 1000 nM in the presence of ATP by Kinome scan method relative to control
Calcium/calmodulin-dependent protein kinase type 1 (Homo sapiens), sequence (Q14012 whole entry, looked up): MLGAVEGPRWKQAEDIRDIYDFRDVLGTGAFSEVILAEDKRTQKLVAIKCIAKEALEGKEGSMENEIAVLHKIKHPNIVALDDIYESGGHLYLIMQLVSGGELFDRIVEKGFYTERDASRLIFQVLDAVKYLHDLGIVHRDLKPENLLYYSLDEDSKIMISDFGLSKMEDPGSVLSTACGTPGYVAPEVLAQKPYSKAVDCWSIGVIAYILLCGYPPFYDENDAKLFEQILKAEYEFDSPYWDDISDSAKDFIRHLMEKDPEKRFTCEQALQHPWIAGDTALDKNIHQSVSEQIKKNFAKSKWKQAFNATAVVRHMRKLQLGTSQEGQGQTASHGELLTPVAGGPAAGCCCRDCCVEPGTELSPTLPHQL

[18] = molecular target: CDK7/Cyclin H/MNAT1 (Homo sapiens) (UniProt P51946+P50613+P51948); test: Inhibition of CDK7/cyclin H/MNAT1 (unknown origin) at 100 nM in the presence of ATP by Kinome scan method relative to control; type: protein-complex assay
[19] = molecular target: Death-associated protein kinase 1 (Homo sapiens) (UniProt P53355); test: Inhibition of DAPK1 (unknown origin) at 100 nM in the presence of ATP by Kinome scan method relative to control
[20] = molecular target: PI3-kinase p110-alpha/p85-alpha (Homo sapiens) (UniProt P27986+P42336); test: Inhibition of PIK3CA/PIK3R1 (unknown origin) at 1000 nM in the presence of ATP by Kinome scan method relative to control; type: protein-complex assay
[21] = molecular target: Dual specificity protein kinase CLK1 (Homo sapiens) (UniProt P49759); test: Inhibition of CLK1 (unknown origin) in human HCT-116 cells assessed as increase in CLK1 protein level at 0.5 to 0.1 uM incubated for 6 hrs by immunoblot analysis; type: cell-based; conditions: dose 0.5-0.1 µM
Dual specificity protein kinase CLK1 (Homo sapiens), sequence (P49759 whole entry, looked up, canonical isoform): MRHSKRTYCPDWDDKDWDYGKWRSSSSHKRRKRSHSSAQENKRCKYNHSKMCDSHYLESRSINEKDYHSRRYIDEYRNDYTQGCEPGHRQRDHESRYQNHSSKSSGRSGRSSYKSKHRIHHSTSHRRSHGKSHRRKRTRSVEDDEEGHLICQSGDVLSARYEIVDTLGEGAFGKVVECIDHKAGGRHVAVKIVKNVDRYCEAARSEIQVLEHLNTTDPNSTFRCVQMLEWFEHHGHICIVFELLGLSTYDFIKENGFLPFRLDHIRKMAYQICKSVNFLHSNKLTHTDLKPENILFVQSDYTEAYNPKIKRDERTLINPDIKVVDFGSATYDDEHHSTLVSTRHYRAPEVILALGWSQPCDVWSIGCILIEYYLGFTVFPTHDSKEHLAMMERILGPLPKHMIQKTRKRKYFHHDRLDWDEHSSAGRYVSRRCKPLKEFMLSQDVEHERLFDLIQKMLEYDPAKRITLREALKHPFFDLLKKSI
Method in brief: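 HCT116 cells were treated for 3 or 6 h and lysed in SDS sample buffer (Tris-HCl pH 6.8), then boiled for 5 min. Lysates were run on 5–15% or 4–12% gradient gels and transferred to nitrocellulose or PVDF. Blots were blocked in milk or BSA/TBS-T and probed overnight at 4 °C with anti-phospho-SR (1H4, 1/1000), anti-SR, anti-CLK1 or anti-CLK3 antibodies, with GAPDH as loading control.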

HCT-116 [22] = test: Induction of cell cycle arrest in human HCT-116 cells assessed as G0/G1 phase at 1 uM incubated for 6 hrs by flow cytometry analysis (Rvb=35.0%); type: functional
HCT-116 [23] = test: Induction of cell cycle arrest in human HCT-116 cells assessed as sub G0/G1 phase at 5 uM incubated for 6 hrs by flow cytometry analysis (Rvb=1.6%); type: functional
HCT-116 [24] = test: Induction of cell cycle arrest in human HCT-116 cells assessed as G2/M phase at 10 uM incubated for 6 hrs by flow cytometry analysis (Rvb=25.8%); type: functional
HCT-116 [25] = test: Induction of cell cycle arrest in human HCT-116 cells assessed as sub G0/G1 phase at 5 uM incubated for 24 hrs by flow cytometry analysis (Rvb=2.5%); type: functional
HCT-116 [26] = test: Induction of cell cycle arrest in human HCT-116 cells assessed as G0/G1 phase at 10 uM incubated for 24 hrs by flow cytometry analysis (Rvb=35.7%); type: functional
[27] = molecular target: Dual specificity protein kinase CLK1 (Homo sapiens) (UniProt P49759); test: Inhibition of CLK (unknown origin) in human HCT-116 cells assessed as induction in alternative splicing effect in S6K canonical isoform incubated for 6 hrs by RT-PCR analysis; type: cell-based; conditions: dose 0.2-5 µM
Method in brief: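 Cells exposed to graded T3 concentrations for 6 h (chosen to avoid cytotoxicity), with a DMSO vehicle control. Total RNA was reverse-transcribed with oligo-dT primers. Targeted splice or conjoined-gene products were quantified by real-time qPCR or by targeted next-generation sequencing. Conjoined-gene isoform expression was normalized to a sequenced housekeeping gene.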

Dual specificity tyrosine-phosphorylation-regulated kinase 4 (Homo sapiens), sequence (Q9NR20 whole entry): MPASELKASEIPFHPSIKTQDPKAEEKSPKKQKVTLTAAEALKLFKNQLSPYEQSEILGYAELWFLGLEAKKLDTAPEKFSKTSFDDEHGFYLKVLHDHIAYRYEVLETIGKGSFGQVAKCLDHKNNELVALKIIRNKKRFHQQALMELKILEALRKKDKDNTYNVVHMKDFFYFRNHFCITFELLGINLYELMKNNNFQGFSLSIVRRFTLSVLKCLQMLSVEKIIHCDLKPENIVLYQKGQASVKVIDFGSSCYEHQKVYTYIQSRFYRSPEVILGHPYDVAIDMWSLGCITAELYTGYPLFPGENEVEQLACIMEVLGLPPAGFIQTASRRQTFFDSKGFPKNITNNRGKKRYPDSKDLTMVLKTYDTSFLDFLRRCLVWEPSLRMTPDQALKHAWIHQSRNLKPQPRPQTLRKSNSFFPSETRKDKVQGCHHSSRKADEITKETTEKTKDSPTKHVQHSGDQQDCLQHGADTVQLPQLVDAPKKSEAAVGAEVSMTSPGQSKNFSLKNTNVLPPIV

inhibition [1]: -8%
inhibition [2]: 7%
inhibition [3]: 17%
inhibition (Homo sapiens): 3%
inhibition [4]: 1%
inhibition [5]: 2%
inhibition [6]: 24%
inhibition [7]: -3%
inhibition [8]: -6%
inhibition [9]: 1%
inhibition [10]: 6%
inhibition [11]: 4%
inhibition [12]: 4%
inhibition [13]: 5%
inhibition [14]: -1%
inhibition [15]: 0%
inhibition [16]: 13%
inhibition [17]: 5%
inhibition [18]: 1%
inhibition [20]: 4%
inhibition [21]: Active
inhibition [27]: Dose-Dependent Effect
SMILES: CN1CCN(C(=O)C(C)(C)c2ccc(C(=O)Nc3cn4cc(-c5ccncc5)ccc4n3)cc2)CC1 [T3-CLK]
inhibition [19]: -4%
Activity (HCT-116 [22]): 18.4%
Activity (HCT-116 [23]): 2.2%
Activity (HCT-116 [24]): 26.3%
Activity (HCT-116 [25]): 20.9%
Activity (HCT-116 [26]): 21.3%
